The results in this text go back to ChEMBL document CHEMBL1148136, “Induction of quinone reductase by withanolides” (J Nat Prod, 2002).

Test [1] can be described thus: Chemoprevention index, ratio of IC50 for mouse Hepa-1c1c7 cells to drug level required to double specific quinone reductase activity in mouse Hepa-1c1c7 cells. It counts as functional. The procedure, abridged:
(§1)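 Hepa 1c1c7 cells seeded at 4000 cells/mL, grown 24 h at 37 °C under CO2, then medium changed. Compounds added in 10% DMSO, serially diluted over 0.15-20 µg/mL, and incubated a further 48 h. QR measured as NADPH-dependent, menadiol-mediated MTT reduction to formazan. Protein by crystal violet at 595 nm in duplicate plates. Specific activity expressed relative to solvent control. CD = concentration giving 2-fold activity, CQ = 4-fold. CI = IC50/CD or IC50/CQ.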

A short description of test [2]: Chemoprevention index, ratio of IC50 for mouse Hepa-1c1c7 cells to drug level required to induce 4-fold increase in quinone reductase activity in mouse Hepa-1c1c7 cells. The format is functional. The procedure, abridged: as §1
Test [3] in a line: Growth inhibition of mouse Hepa-1c1c7 cells by crystal violet staining. The format is cell-based. The conditions noted are these: Mus musculus, Hepa-1c1c7. The procedure, abridged: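 Hepa 1c1c7 cells seeded at 4000 cells/mL and grown 24 h at 37 °C, then medium changed. Compounds added in 10% DMSO, serially diluted over 0.15-20 µg/mL, and exposed 48 h. Viability read by crystal violet staining at 595 nm. IC50 taken as the half-maximal inhibitory concentration of cell viability.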

For test [4], the system named is Mus musculus. Briefly: Induction of quinone reductase activity in BALB/c mouse liver at 2.5 mg/0.2 ml/day administered intragastrically for 3 consecutive day. It counts as functional, organism-based. In outline:
(§2)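 BALB/c mice, n = 3, dosed intragastrically for 3 consecutive days at 2.5 mg per mouse per day in 0.2 mL sesame oil. Quinone reductase activity was then assessed in liver, lung, colon, stomach and mammary gland tissue, and the change in activity is reported for each organ.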

In test [5] the test system is Mus musculus. Briefly: Induction of quinone reductase activity in BALB/c mouse mammary gland at 2.5 mg/0.2 ml/day administered intragastrically for 3 consecutive day. The format is functional, organism-based. The procedure, abridged: as §2
Test [6] has as its system Mus musculus. Briefly: Induction of quinone reductase activity in BALB/c mouse stomach at 2.5 mg/0.2 ml/day administered intragastrically for 3 consecutive day. The format is functional, organism-based. In outline:
as §2

The subject of test [7] is Mus musculus. Briefly: Induction of quinone reductase activity in BALB/c mouse colon at 2.5 mg/0.2 ml/day administered intragastrically for 3 consecutive day. It counts as functional, organism-based. In outline:
as §2

The subject of test [8] is Mus musculus. Briefly: Induction of quinone reductase activity in BALB/c mouse lung at 2.5 mg/0.2 ml/day administered intragastrically for 3 consecutive day. The format is functional, organism-based. In outline:
as §2

Activity calls are given as the source filed them. No cut-off for these calls is given here. Bounds are passed on as bounds.

For the compound `CC1=C(C)C(=O)O[C@@H]([C@](C)(O)[C@H]2CC[C@H]3[C@@H]4[C@@H](O)C=C5[C@@H](O)C=CC(=O)[C@]5(C)[C@H]4CC[C@]23C)C1`, the Ratio stood at 3.5 in test [1] and 0.62 in test [2]. In addition, half-maximal inhibition in test [3] (IC50) was put at 1.66 µM.

Consider `C[C@H]1C[C@H]([C@](C)(O)[C@H]2[C@@H](O)C[C@H]3[C@@H]4C[C@H]5O[C@]56[C@@H](O)C=CC(=O)[C@]6(C)[C@H]4CC[C@]23C)OC(=O)[C@@H]1C` [WITHAPHYSACARPIN], for which the Ratio was 11.1 in test [1] and 2.5 in test [2]. This compound came in with an IC50 in test [3] of 4.8 µM.

With `C[C@@H](c1ccc2c(c1)CC[C@H]1[C@H]2[C@@H]2O[C@@H]2[C@@]2(O)CC=CC(=O)[C@]12C)C1C[C@]2(C)O[C@]2(C)[C@H](O)O1` (stereo partly drawn) [NICANDRENONE], the Ratio came to 4.1 in test [1] and 1.1 in test [2]. In test [3], the IC50 was found to be 42.9 µM.

On to `CC1=C(CO)C(=O)O[C@@H]([C@@H](C)[C@H]2CC[C@H]3[C@@H]4C[C@@H](O)C5=CC=CC(=O)[C@]5(C)[C@H]4CC[C@]23C)C1` [JABOROSALACTONE B], for which the figures for the Ratio in test [1] and in test [2] were 11.1 and 26.9, respectively. The IC50 in test [3] worked out at 38.5 µM.

In the case of `CC1=C(C)C(=O)O[C@@H]([C@@H](C)[C@H]2[C@@H](O)C[C@H]3[C@@H]4C[C@H]5O[C@]56[C@@H](O)C=CC(=O)[C@]6(C)[C@H]4CC[C@]23C)C1`, the Ratio is reported as above 2.1 in test [1] and 1.3 in test [2]. In addition, 0.66 µM corresponded to half-maximal inhibition in test [3] (IC50).

In the case of `CC(=O)O[C@H]1C=CC(=O)[C@]2(C)[C@H]3CC[C@]45C(O)O[C@@](C)([C@H]6C[C@H](C)[C@@H](C)C(=O)O6)[C@H]4CC[C@H]5[C@@H]3C[C@H]3O[C@]132` (stereo partly drawn), the Ratio in test [1] and in test [2] was above 1.4 in each case. This compound had an IC50 in test [3] of 0.39 µM.

As for `CC1=C(C)[C@]2(OC1=O)C(=O)C(C)=C1CC[C@H]3[C@@H]4C[C@H]5O[C@]56CC=CC(=O)[C@]6(C)[C@H]4C[C@@]2(O)[C@]13C` [JABOROSALACTONE 1], the Ratio in test [1] came to 28.9; in test [2], 6.3. The compound further registered an IC50 in test [3] of 8.08 µM.

As for `CC1=C(C)[C@]2(OC1=O)[C@H](O)[C@@H](C)[C@]1(O)CC[C@H]3[C@@H]4CC=C5CC=CC(=O)[C@]5(C)[C@H]4C[C@@]2(O)[C@@]31C` [JABOROSALACTONE P], the Ratio in test [1] is reported as above 57. In addition, the result in the test with Mus musculus [4], in the test on Mus musculus [5], with Mus musculus [6], in the test on Mus musculus [7] and in the test with Mus musculus [8] was inactive. The compound further displayed an IC50 in test [3] above 42.7 µM.
